TAAR1 antag: antagonists of human TAAR1. Q96RJ0. CHO RD-HGA16 TAAR1, Fluo-8 calcium fluorescence, antagonist. inhibition, % at 3 µM. 1.5% of 360,000 active. AID 624466;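 active = inhibition above a per-plate cutoff, the mean inhibition of test compounds on that plate plus 3 SD, cut at about 49% in these data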
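Test system – hTAAR1-expressing CHO RD-HGA16 cells, Gα16-coupled · Also added – β-PEA at EC80 concentration, post-compound challenge · Compound – 3 µM, single point · Incubation – dye loading 75 min at 37 °C, then 30 min room temperature · Measured by – Fluo-8 intracellular calcium dye fluorescence, real-time kinetic reads · Benchmarks – vehicle and agonist controls · Replicates – singlicate, one well per test compound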
OXTR ag: agonists of human oxytocin receptor | 0.32% of 320,000 active | P30559 | activation, % at 3 µM | AID 2435 | CHO-OTR cells, Fluo-8 calcium fluorescence; normalized: DMSO 0%, oxytocin 100%;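 active = activation above the mean of all tested compounds plus 3 SD, cutoff set per screening run, cut at about 20% in these data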;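 note: peak over basal fluorescence ratio from a 100 s FLIPR kinetic read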
OXTR potentiate: potentiates the human oxytocin receptor response; CHO-OTR cells, Fluo-8 calcium fluorescence, potentiator mode; 0% = oxytocin EC15, 100% = EC100; activation, % at 3 µM; 0.061% of 320,000 active; AID 2445;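 active = activation above that plate's cutoff, the mean activation of tested compounds plus 3 SD, cut at about 6.6% in these data, passing the limit was not always enough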
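Assay system: CHO cell line stably expressing human OTR | Also added: Oxytocin at about EC15, sub-maximal agonist stimulus | Times: Compound 6 min at room temperature before oxytocin, 100 s read | Measured by: Fluo-8 intracellular calcium fluorescence, ex 470-495, em 515-575 nm | Controls: EC15 oxytocin alone as 0%, 75 nM oxytocin as 100%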
TAAR1 ag: human TAAR1 agonism. Q96RJ0. CHO RD-HGA16 TAAR1, Fluo-8 calcium fluorescence; vehicle wells 0%, saturating PEA agonist 100%. activation, % at 3 µM. 0.99% of 360,000 active;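 active = activation above the mean activation of all test compounds in the run plus 3 SD, cut at about 38% in these data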
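Repeats: no replicates (n 1) | Material: CHO-derived RD-HGA16 cells with stable Gα16 and human TAAR1 | Technique: Kinetic Fluo-8 calcium fluorescence | Schedule: 17-24 h seeding, 75 min 37 °C dye, 30 min RT | Evaluation: % activation from peak over basal fluorescence ratio, DMSO-to-PEA scaled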
V1R ag counter: activates human V1a receptor in oxytocin agonist counter-screen; 0.25% of 320,000 active; activation, % at 3 µM; CHO-V1R cells, Fluo-8 calcium fluorescence, agonist mode; 0% DMSO, 100% 3 nM vasopressin;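 active = activation above the mean activation of all tested compounds plus 3 SD, per screening run, cut at about 20% in these data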;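 note: signal is peak over basal fluorescence ratio across a 100 second FLIPR read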
Target sequence (P37288 whole entry, looked up): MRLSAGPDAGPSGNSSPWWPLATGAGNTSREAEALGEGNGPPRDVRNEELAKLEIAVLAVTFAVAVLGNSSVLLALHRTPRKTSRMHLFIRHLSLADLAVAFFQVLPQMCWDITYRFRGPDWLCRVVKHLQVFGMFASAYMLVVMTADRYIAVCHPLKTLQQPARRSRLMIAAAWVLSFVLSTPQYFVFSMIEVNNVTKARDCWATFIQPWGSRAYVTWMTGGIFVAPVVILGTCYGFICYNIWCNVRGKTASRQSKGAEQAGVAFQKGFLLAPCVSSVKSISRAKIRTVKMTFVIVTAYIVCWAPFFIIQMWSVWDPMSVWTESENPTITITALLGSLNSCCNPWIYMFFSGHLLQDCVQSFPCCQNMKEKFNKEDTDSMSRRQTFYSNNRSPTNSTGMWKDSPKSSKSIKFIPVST
Of the large screens only hits and unclear results are named; the others gave an inactive call. An excerpt weighted towards active compounds, which were near 2.3% of everything screened.

O=C(NCc1ccco1)c1cccc2c1C(=O)c1ccc(N3CCCC3)cc1S2(=O)=O	TAAR1 antag 53
CCc1ccc(NC(=O)CSc2nnc(Cc3cccn3C)n2-c2ccc(OC)cc2)cc1	none
Cc1cc(C(=O)OCC(=O)NC2CCCCC2)c(C)o1	none
CC(C)[C@H](NC(=O)[C@H](CC(=O)O)NC(=O)[C@H](CCCCN)NC(=O)[C@@H](N)CCCN=C(N)N)C(=O)N[C@@H](Cc1ccc(O)cc1)C(=O)O	none (no result: TAAR1 antag, TAAR1 ag, V1R ag counter)
COc1ccc(C(=O)Nc2cccc(-c3csc(C)n3)c2)cc1S(=O)(=O)N1CCCC1	TAAR1 antag 52
COc1ccc(OC)c(-c2c3cc(O)c(=O)cc-3oc3cc(O)c(O)cc23)c1	OXTR ag 715, V1R ag counter 486 (no result: TAAR1 antag, TAAR1 ag)
CC(C)CNc1cccc2c1S(=O)(=O)N(Cc1ccc(F)cc1)[C@@H](C)[C@H](c1ccccc1)O2	none (no result: OXTR ag, OXTR potentiate, V1R ag counter)
O=C(COc1ccccc1)Nc1cccc(-c2nc3ccccc3[nH]2)c1	TAAR1 antag 49
CCNc1c2c3c(cccc3n(C)c1=O)C(=O)c1ccccc1-2	OXTR ag 139.8, V1R ag counter 181.2 (no result: TAAR1 antag, TAAR1 ag)
CCN(CC)c1ccc(C(=O)NNC(=O)CCNC(=O)c2ccccc2)cc1	none
Cn1c(=O)cc(Nc2ccccc2)[nH]c1=O	none
ClC(=C\c1ccccc1)/C=N/N1CCN(c2ccccn2)CC1	none
CC(Sc1nc2nn(-c3ccccc3)c(=O)c-2c2n1CCCCC2)C(N)=O (centres undefined)	none
Cc1cccc(NC(=O)c2ccc(N(C)C3CCCCC3)c([N+](=O)[O-])c2)n1	TAAR1 antag 63
CCCCN1CNC(=S)N(CCc2ccccc2)C1	none
CCc1cc(-c2n[nH]c(=S)n2-c2ccccc2C)cs1	none (no result: TAAR1 antag, TAAR1 ag)
O=C(Cn1nnc(-c2ccc3c(c2)OCO3)n1)NCc1ccccc1	none
O=C1CCCN1CCCNc1nc(NCc2ccccc2)nc2ccsc12	TAAR1 antag 105, TAAR1 ag 129 (no result: OXTR ag, OXTR potentiate, V1R ag counter)
CC(Nc1nc(N2CCNCC2)nc2ccccc12)c1ccccc1 (centres undefined)	TAAR1 ag 39.2
O=C(CC1C(=O)NCCN1Cc1cccc(Oc2ccccc2)c1)NCCc1ccncc1 (centres undefined)	none
COc1ccccc1-c1cccc(-c2nc(C(=O)N3CCCCC3)cc3c2[C@H](CCO)N(S(=O)C(C)(C)C)C3)c1 (some centres undefined)	TAAR1 antag 58 (no result: OXTR ag, OXTR potentiate, V1R ag counter)
CC(C)(C)c1ccc(C(=O)Nc2ccccc2NC(=O)c2ccco2)cc1	TAAR1 antag 49
CCc1ccc2c(c1)Sc1ccccc1CC2N1CCN(C)CC1 (centres undefined)	TAAR1 ag 43
Cc1ccc(Sc2ccc(S(=O)(=O)Nc3ccc(C(=O)O)cc3)cc2)cc1C	TAAR1 antag 56, OXTR ag 25, V1R ag counter 21
O=C(O)C1CCCCC1C(=O)NCCc1ccncc1 (centres undefined)	none
Cc1ccc(Oc2cnc3ccccc3n2)cc1	none
Cc1ncc(CSc2nccc(=O)[nH]2)c(CO)c1O	none
COc1ccc(-c2csc(NC(=O)C3CCN(c4ncnc5sc(C)c(C)c45)CC3)n2)cc1OC	TAAR1 antag 50
COC(=O)[C@@]1(Sc2ccc(C)cc2)CC(=O)N(C(=O)C2CC2)[C@@H]1c1ccccc1	none (no result: OXTR ag, OXTR potentiate, V1R ag counter)
O=C(CSCc1c(Cl)cccc1Cl)NCc1ccco1	none
O=C(NCc1ccccc1)c1cccc2c1C(=O)c1ccc(/C=C/c3ccccc3)cc1S2(=O)=O	TAAR1 antag 58
COC(=O)[C@]12CCCCC=C1N(Cc1ccc3c(c1)OCO3)C(=O)[C@H](CC(=O)N1CCCCC1)C2	TAAR1 antag 52.3 (no result: OXTR ag, OXTR potentiate, V1R ag counter)
O=C1NC(=S)SC1=Cc1ccccc1Cl	none (no result: OXTR ag, OXTR potentiate, V1R ag counter)
O=C(N/N=C/c1cccnc1)c1cccc(NC(=O)c2cccc(Br)c2)c1	TAAR1 antag 51
Cc1sc(NC(=O)c2cccs2)c(C(=O)OC(C)C)c1C	none
CCOC(=O)C1CCCN(CC(=O)c2ccc(F)cc2)C1 (centres undefined)	TAAR1 antag 54.0, TAAR1 ag 57.5
COc1ccc(OCC(=O)NCCNC(=O)c2ccccn2)cc1	none
Cc1c(NC(=O)Nc2ccc(Cl)cc2)c(=O)n(-c2ccccc2)n1C	none
c1ccc(C[C@H]2CN=C(Nc3ccccc3)N2CC2CCCCC2)cc1	TAAR1 ag 41.2
